Measurements from ChEMBL document CHEMBL4308856, “Novel 5-(quinuclidin-3-ylmethyl)-1,2,4-oxadiazoles to investigate the activation of the α7 nicotinic acetylcholine receptor subtype: Synthesis and electrophysiological evaluation” (Eur J Med Chem, 2018).
Active and inactive are the calls of the source. No cut-off for these calls is given here.

Key:
Assay type in all cases: cell-based
[1] = molecular target: T1, Neuronal acetylcholine receptor subunit alpha-7 (Homo sapiens, UniProt P36544); assay: Partial agonist activity at human alpha7 nAChR expressed in Xenopus laevis oocytes assessed as increase in peak current amplitude at 30 uM at -60 mV holding potential treated for 12 secs followed by compound washout for 181 secs by whole cell two electrode voltage-clamp assay relative to ACh
T1 sequence (P36544 whole entry, the tested form may be a part): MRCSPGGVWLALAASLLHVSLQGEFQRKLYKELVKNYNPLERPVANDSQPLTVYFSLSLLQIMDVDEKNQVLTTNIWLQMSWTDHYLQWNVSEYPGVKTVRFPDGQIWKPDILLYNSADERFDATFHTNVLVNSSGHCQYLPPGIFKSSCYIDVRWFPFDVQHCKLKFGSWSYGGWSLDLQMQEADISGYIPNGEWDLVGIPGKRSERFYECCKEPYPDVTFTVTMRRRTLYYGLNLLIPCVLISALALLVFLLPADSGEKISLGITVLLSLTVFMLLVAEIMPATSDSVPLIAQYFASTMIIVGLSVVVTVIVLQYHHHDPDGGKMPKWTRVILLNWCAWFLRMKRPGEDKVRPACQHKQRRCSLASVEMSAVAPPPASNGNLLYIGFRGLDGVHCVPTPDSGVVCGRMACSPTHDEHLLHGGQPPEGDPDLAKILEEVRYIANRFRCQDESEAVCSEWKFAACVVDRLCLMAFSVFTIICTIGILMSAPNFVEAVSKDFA
Summary of the method: (§1)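 Human α7 nAChR expressed in Xenopus laevis oocytes, two-electrode voltage clamp at −60 mV with 3 M KCl electrodes. Ringer's with atropine, pH 7.2, perfused at 2 mL/min. Compound was applied at 30 μM for 12 s with a 181 s washout. Peak current and net charge were each normalized to the mean of two prior 60 μM ACh controls in the same oocyte; the peak/net-charge ratio was taken. Mean ± SEM, at least four oocytes.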

[2] = molecular target: T1, Neuronal acetylcholine receptor subunit alpha-7; assay: (§2) Partial agonist activity at human alpha7 nAChR expressed in Xenopus laevis oocytes assessed as increase in net charge at 30 uM at -60 mV holding potential treated for 12 secs followed by compound washout for 181 secs by whole cell two electrode voltage-clamp assay relative to ACh; summary of the method: as §1
[3] = molecular target: T1, Neuronal acetylcholine receptor subunit alpha-7; assay: (§3) Ratio of partial agonist activity at human alpha7 nAChR expressed in Xenopus laevis oocytes assessed as increase in peak current amplitude relative to ACh to partial agonist activity at human alpha7 nAChR expressed in Xenopus laevis oocytes assessed as increase in net charge relative to ACh; summary of the method: as §1
[4] = molecular target: T1, Neuronal acetylcholine receptor subunit alpha-7; assay: as §2, with “Silent agonist activity” for “Partial agonist activity”, “181 secs in presence of type 2 PAM PNU-120596 by whole” for “181 secs by whole”
Summary of the method: (§4)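 α7 (human) expressed in Xenopus oocytes, voltage-clamped at −60 mV, Ringer's pH 7.2 with atropine at 2 mL/min. Compound (3, 10 or 30 μM) was co-applied with PNU-120596 for 12 s, then washed out for 181 s. Net charge was expressed relative to the mean of two preceding 60 μM ACh control responses in the same oocyte. Mean ± SEM, at least four oocytes.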

[5] = molecular target: T1, Neuronal acetylcholine receptor subunit alpha-7; assay: as §3, with “of Silent” for “of partial”, “in net charge in presence of type 2 PAM PNU-120596” for “in peak current amplitude”
Summary of the method: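 PNU effectiveness: net-charge response of human α7 nAChR (Xenopus oocytes, −60 mV clamp) to compound co-applied with 10 μM PNU-120596, divided by the response to compound alone. Both responses were normalized to 60 μM ACh controls, with 12 s applications and 181 s washout.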

[6] = molecular target: T1, Neuronal acetylcholine receptor subunit alpha-7; assay: (§5) Silent agonist activity at human alpha7 nAChR expressed in Xenopus laevis oocytes assessed as increase in net charge at 3 to 10 uM at -60 mV holding potential treated for 12 secs followed by compound washout for 181 secs in presence of type 2 PAM PNU-120596 by whole cell two electrode voltage-clamp assay relative to ACh; summary of the method: as §4
[7] = molecular target: T1, Neuronal acetylcholine receptor subunit alpha-7; assay: as §5, with “at” for “at 3 to”; summary of the method: as §4
[8] = molecular target: T1, Neuronal acetylcholine receptor subunit alpha-7; assay: as §5, with “3” for “3 to 10”; summary of the method: as §4
[9] = molecular target: T1, Neuronal acetylcholine receptor subunit alpha-7; assay: Partial agonist activity at human alpha7 nAChR expressed in Xenopus laevis oocytes at -60 mV holding potential treated for 12 secs followed by compound washout for 181 secs by whole cell two electrode voltage-clamp assay relative to ACh
[10] = molecular target: T1, Neuronal acetylcholine receptor subunit alpha-7; assay: Antagonist activity at human alpha7 nAChR expressed in Xenopus laevis oocytes assessed as inhibition of post control Ach-induced response by measuring residual activity at 30 uM at -60 mV holding potential treated for 12 secs followed by compound washout for 181 secs by whole cell two electrode voltage-clamp assay (Rvb =60%)
[11] = molecular target: T1, Neuronal acetylcholine receptor subunit alpha-7; assay: Antagonist activity at human alpha7 nAChR expressed in Xenopus laevis oocytes assessed as Ach-induced response by measuring residual activity at 30 uM at -60 mV holding potential treated for 12 secs followed by compound washout for 181 secs by whole cell two electrode voltage-clamp assay (Rvb =60%)
[12] = molecular target: T2, Neuronal acetylcholine receptor; alpha3/beta4 (Homo sapiens) (UniProt P30926+P32297); assay: Antagonist activity at human alpha3beta4 nAChR expressed in Xenopus laevis oocytes assessed as inhibition of Ach-induced channel activation at 30 uM at -60 mV holding potential treated for 6 secs followed by compound washout for 241 secs by whole cell two electrode voltage-clamp assay
[13] = molecular target: T2, Neuronal acetylcholine receptor; alpha3/beta4 (Homo sapiens); assay: Antagonist activity at human alpha3beta4 nAChR expressed in Xenopus laevis oocytes assessed as inhibition of post-control Ach-induced channel activation at 30 uM at -60 mV holding potential treated for 6 secs followed by compound washout for 241 secs by whole cell two electrode voltage-clamp assay
[14] = molecular target: T1, Neuronal acetylcholine receptor subunit alpha-7; assay: Partial agonist activity at human alpha7 nAChR expressed in Xenopus laevis oocytes assessed as increase in net charge at 3 uM at -60 mV holding potential treated for 12 secs followed by compound washout for 181 secs by whole cell two electrode voltage-clamp assay relative to ACh
Summary of the method: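 Human α7 nAChR in Xenopus oocytes under two-electrode voltage clamp at −60 mV, perfused with Ringer's (pH 7.2, atropine) at 2 mL/min. Compound was given alone at 3 μM as a 12 s application followed by 181 s washout. Net-charge response was normalized to the average of two initial 60 μM ACh controls from the same oocyte.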

Row | SMILES | fold change (FC) [1] | fold change (FC) [2] | Ratio [3] | fold change (FC) [4] | Ratio [5] | fold change (FC) [6] | Activity [7] | fold change (FC) [8] | EC50 [9] | Activity [10] | Activity [11] | inhibition [12] | inhibition [13] | fold change (FC) [14] | Activity [6] | Activity [8]
1 | C[N+]12CCC(CC1)C(Cc1nc(-c3cccnc3)no1)C2 (configuration not stated) | 0.023 | 0.048 | 0.48 | 3.9 | 81 | – | – | – | – | – | – | – | – | – | – | –
2 | C[N+]12CCC(CC1)C(Cc1nc(-c3cccc(F)c3)no1)C2 (configuration not stated) | 0.067 | 0.063 | 1.06 | 0.3 | 5 | – | – | – | – | – | – | – | – | – | – | –
3 | C[N+]12CCC(CC1)C(Cc1nc(-c3cccc(I)c3)no1)C2 (configuration not stated) | 0.866 | 0.239 | 3.62 | 0.3 | 1 | – | – | – | – | – | – | – | – | – | – | –
4 | C[N+]12CCC(CC1)C(Cc1nc(-c3ccncc3)no1)C2 (configuration not stated) | 0.034 | 0.047 | 0.72 | 2.6 | 55 | – | – | – | – | – | – | – | – | – | – | –
5 | C[N+]12CCC(CC1)C(Cc1nc(-c3ccccc3)no1)C2 (configuration not stated) | 0.069 | 0.112 | 0.62 | 2.4 | 21 | – | – | – | – | – | – | – | – | – | – | –
6 | c1cc(-c2noc(CC3CN4CCC3CC4)n2)ccn1 (configuration not stated) | 0.553 | 0.703 | 0.79 | 25.5 | 36 | – | – | – | – | – | – | – | – | – | – | –
7 | Cc1cccc(-c2noc(CC3C[N+]4(C)CCC3CC4)n2)c1 (configuration not stated) | 0.079 | 0.077 | 1.03 | 1.2 | 16 | 10.9 | inactive | – | – | – | – | – | – | – | – | –
8 | c1cncc(-c2noc(CC3CN4CCC3CC4)n2)c1 (configuration not stated) | 0.867 | 0.483 | 1.8 | 13.7 | 28 | – | – | – | – | – | – | – | – | – | – | –
9 | Cc1noc(CC2C[N+]3(C)CCC2CC3)n1 (configuration not stated) | 0.003 | 0.001 | 3 | 0.1 | 100 | – | – | – | – | – | – | – | – | – | – | –
10 | C[N+]12CCC(CC1)C(Cc1nc(-c3ccco3)no1)C2 (configuration not stated) | 0.01 | 0.014 | 0.71 | 27.9 | 1990 | – | – | – | – | – | – | – | – | – | – | –
11 | c1csc(-c2noc(CC3CN4CCC3CC4)n2)c1 (configuration not stated) | 2.06 | 0.508 | 4.06 | 5 | 10 | – | – | 13.4 | < 30 µM | – | – | – | – | – | – | –
12 | C[N+]12CCC(CC1)C(Cc1nc(-c3cccc(C(F)(F)F)c3)no1)C2 (configuration not stated) | 0.077 | 0.035 | 2.2 | 0.1 | 3 | – | – | – | – | 60% | 10% | Active | inactive | – | – | –
13 | C[N+]12CCC(CC1)C(Cc1nc(-c3cccc(Cl)c3)no1)C2 (configuration not stated) | 0.293 | 0.151 | 1.94 | 0.7 | 5 | – | – | – | – | – | – | – | – | – | – | –
14 | Ic1cccc(-c2noc(CC3CN4CCC3CC4)n2)c1 (configuration not stated) | 1.21 | 0.245 | 4.94 | 0.5 | 2 | – | – | – | – | – | – | – | – | – | – | –
15 | COc1cccc(-c2noc(CC3C[N+]4(C)CCC3CC4)n2)c1 (configuration not stated) | 0.119 | 0.129 | 0.92 | 1.8 | 14 | – | – | – | – | – | – | – | – | – | – | –
16 | Clc1cccc(-c2noc(CC3CN4CCC3CC4)n2)c1 (configuration not stated) | 1.2 | 0.32 | 3.76 | 0.6 | 2 | – | – | – | – | – | – | – | – | – | – | –
17 | c1ccc(-c2noc(CC3CN4CCC3CC4)n2)cc1 (configuration not stated) | 1.3 | 0.602 | 2.16 | 1.7 | 3 | – | – | 17.4 | < 30 µM | – | – | – | – | – | – | –
18 | Brc1cccc(-c2noc(CC3CN4CCC3CC4)n2)c1 (configuration not stated) | 0.92 | 0.274 | 3.36 | 0.5 | 2 | – | – | – | – | – | – | – | – | – | – | –
19 | Fc1cccc(-c2noc(CC3CN4CCC3CC4)n2)c1 (configuration not stated) | 2.05 | 0.458 | 4.47 | 0.9 | 2 | – | – | – | – | – | – | – | – | – | – | –
20 | c1coc(-c2noc(CC3CN4CCC3CC4)n2)c1 (configuration not stated) | 2.14 | 0.575 | 3.73 | 32.3 | 56 | – | – | – | < 30 µM | – | – | – | – | 0.15 | – | –
21 | C[N+]12CCC(CC1)C(Cc1nc(-c3cccc(Br)c3)no1)C2 (configuration not stated) | 0.44 | 0.177 | 2.49 | 0.3 | 2 | – | – | – | – | – | – | – | – | – | – | –
22 | Cc1cccc(-c2noc(CC3CN4CCC3CC4)n2)c1 (configuration not stated) | 2.11 | 0.434 | 4.85 | 77.3 | 178 | – | – | – | – | – | – | – | – | – | – | –
23 | COc1ccc(-c2noc(CC3C[N+]4(C)CCC3CC4)n2)cc1 (configuration not stated) | 0.051 | 0.075 | 0.68 | 2.2 | 29 | – | – | – | – | – | – | – | – | – | Active | –
24 | Cc1noc(CC2CN3CCC2CC3)n1 (configuration not stated) | 0.026 | 0.042 | 0.62 | 5.1 | 121 | – | inactive | – | – | – | – | – | – | – | – | inactive
25 | FC(F)(F)c1cccc(-c2noc(CC3CN4CCC3CC4)n2)c1 (configuration not stated) | 0.144 | 0.055 | 2.62 | 0.1 | 2 | – | – | – | – | – | – | – | – | – | – | –
26 | C[N+]12CCC(CC1)C(Cc1nc(-c3cccs3)no1)C2 (configuration not stated) | 0.103 | 0.127 | 0.81 | 0.2 | 2 | – | – | – | – | – | – | – | – | – | – | –
27 | COc1cccc(-c2noc(CC3CN4CCC3CC4)n2)c1 (configuration not stated) | 1.42 | 0.511 | 2.77 | 1 | 2 | – | – | – | – | – | – | – | – | – | – | –
28 | COc1ccc(-c2noc(CC3CN4CCC3CC4)n2)cc1 (configuration not stated) | 1.98 | 0.401 | 4.93 | 1.6 | 4 | – | – | 4.4 | < 30 µM | – | – | – | – | – | – | –
